The results in this text go back to ChEMBL document CHEMBL1131331, “Structure-activity studies on anticonvulsant sugar sulfamates related to topiramate. Enhanced potency with cyclic sulfate derivatives” (J Med Chem, 1998).

Broadly, the ED50 is the midpoint of the dose-response relation. A lower ED50 goes with an effect at a small dose.

What all share (format): functional
The test system of test [1] is Mus musculus. Nature of the test: Activity against maximal electroshock seizures in mice, 4 hr following oral administration of 75 mg/kg. The gist of the method: (§1)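 Mouse maximal electroshock seizure test. An electric shock is applied through corneal electrodes, and block of the hind-limb tonic-extensor seizure is scored. Compounds are given orally, usually to 10 mice per group, and tested 4 h after dosing. The result is reported as percent of dosed animals protected at the stated dose.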

For test [2], the system named is Mus musculus. Briefly: Activity against maximal electroshock seizures in mice, 4 hr following oral administration of 300 mg/kg of compound. The procedure, abridged:
as §1
In general terms: In the maximal electroshock model the usual endpoint is tonic extension of the hind limbs.

The test system of test [3] is Mus musculus. Nature of the test: Effective dose against maximal electroshock seizures in mice, at 4 hr following oral administration of 10 mg/kg of compound.
Test [4] relates to Mus musculus. Nature of the test: Inhibition of maximal electroshock seizures in mice, 4 hr following 10 mg/kg p.o. administration. Conditions: route oral. The gist of the method:
as §1

In test [5] the test system is Mus musculus. Briefly: Activity against maximal electroshock seizures in mice, 4 hr following oral administration of 35 mg/kg of compound. The procedure, abridged:
as §1

Test [6] deals with Mus musculus. Briefly: Activity against maximal electroshock seizures in mice, 4 hr following oral administration of 75 mg/kg of compound. The procedure, abridged: as §1

SMILES strings stand for the structures.

In turn, `CC1(C)O[C@H]2[C@@H]3OC(=S)O[C@@H]3CO[C@@]2(COS(N)(=O)=O)O1` returned a Block in the test on Mus musculus [1] of 12.5%.
Still for that read-out and setting: the same measure for `CC1(C)O[C@H]2[C@H]3C(CO[C@@]2(COS(N)(=O)=O)O1)C3(Cl)Cl` (stereo partly specified): 0%.
In the case of `CC(=O)NS(=O)(=O)OC[C@@]12OC[C@H]3OC(C)(C)O[C@H]3[C@@H]1OC(C)(C)O2`, the Block in the test on Mus musculus [1] is 30%.
The same measure, in the same setting: under `CC(OS(N)(=O)=O)[C@@]12OC[C@H]3OC(C)(C)O[C@H]3[C@@H]1OC(C)(C)O2` (stereo partly specified) stands 0%.
`NS(=O)(=O)OC[C@@]12CCC=C[C@@H]1CCC2` came in with a Block with Mus musculus [1] of 0%.
Regarding `CCC1(CC)O[C@@H]2[C@@H](CO[C@@]3(COS(N)(=O)=O)OC(CC)(CC)O[C@@H]23)O1`, the Block in the test with Mus musculus [1] amounted to 0%; in the test with Mus musculus [2], 70%.
Compound `CC1(C)O[C@H]2[C@@H]3OS(=O)O[C@@H]3CO[C@@]2(COS(N)(=O)=O)O1` (stereo partly specified) returned a 50% effective dose (ED50) in the test on Mus musculus [3] of 5.7 mg/kg.
Consider `CC1(C)O[C@H]2[C@@H]3OC(C(F)(F)F)(C(F)(F)F)O[C@@H]3CO[C@@]2(COS(N)(=O)=O)O1`, for which, in the test with Mus musculus [1], the Block stood at 40%.
Turning to `CCCCNS(=O)(=O)OC[C@@]12OC[C@H]3OC(C)(C)O[C@H]3[C@@H]1OC(C)(C)O2`, the values for the Block with Mus musculus [4] and in the test with Mus musculus [1] were 0% and 80%, respectively.
Compound `CC1(C)O[C@@H]2[C@@H](CC[C@@]3(COS(N)(=O)=O)CCC[C@@H]23)O1` had a Block with Mus musculus [1] of 0%.
In the case of `NS(=O)(=O)OC[C@@]12CCCC[C@@H]1CCC2`, in the test on Mus musculus [1], the Block is reported as 0%.
The same measure, in the same setting: the same measure for `C[C@H]1O[C@@H]2[C@@H](CO[C@@]3(COS(N)(=O)=O)OC(C)(C)O[C@@H]23)O1`: 0%; for `CC1(C)C[C@H]2[C@@H]3OC(C)(C)O[C@@H]3CC[C@@]2(COS(N)(=O)=O)C1`: 0%.
In the case of `CC1(C)O[C@H]2[C@@H]3OCO[C@@H]3CO[C@@]2(COS(N)(=O)=O)O1`, the Block in the test with Mus musculus [1] stood at 0%.
On the same count and under the same terms, the same measure for `CC1(C)O[C@H]2[C@@H]3OS(=O)(=O)O[C@@H]3CO[C@@]2(COS(=O)(=O)N2CCN(Cc3ccccc3)CC2)O1`: 0%.
As for `NS(=O)(=O)OC[C@@]12OC[C@H]3O[C@@H](c4ccccc4)O[C@H]3[C@@H]1O[C@H](c1ccccc1)O2`, the Block in the test with Mus musculus [1] amounted to 0%.
Same read-out and setting: under `CC1(C)O[C@H]2[C@@H]3OC4(CCCC4)O[C@@H]3CO[C@@]2(COS(N)(=O)=O)O1` stands 0%; under `CC1(C)O[C@H]2[C@@H]3OS(=O)(=O)O[C@@H]3CO[C@@]2(COS(=O)(=O)N2CCCCC2)O1`, 0%.
For the compound `CCO[C@@H]1[C@H](OCC)CO[C@@]2(COS(N)(=O)=O)OC(C)(C)O[C@@H]12`, the Block with Mus musculus [1] worked out at 0%; with Mus musculus [2] it was 40%.
As for `CN(C[C@@]12OC[C@H]3OC(C)(C)O[C@H]3[C@@H]1OC(C)(C)O2)S(N)(=O)=O`, in the test with Mus musculus [1], the Block is recorded as 0%.
In turn, `CC1(C)O[C@H]2[C@@H]3OS(=O)(=O)O[C@@H]3CO[C@@]2(COC(N)=O)O1` displayed a Block in the test on Mus musculus [1] of 0%.
Same read-out and setting: the same measure for `CC1(C)O[C@@H]2[C@@H](CO[C@@]3(COS(C)(=O)=O)OC(C)(C)O[C@@H]23)O1`: 0%.
For the compound `CC1(C)O[C@H]2CCCO[C@@]2(COS(N)(=O)=O)O1`, the Block with Mus musculus [1] came out at 0%; with Mus musculus [2], 100%.
Consider `CC1(C)O[C@@H]2[C@@H](CO[C@@]3(CCS(N)(=O)=O)OC(C)(C)O[C@@H]23)O1`, for which the Block in the test on Mus musculus [1] is given as 0%.
On the same count and under the same terms, the same measure for `NS(=O)(=O)OC[C@]12CCC[C@H]1[C@@H]1OS(=O)(=O)O[C@@H]1CC2`: 0%; for `NS(=O)(=O)OC[C@@]12OC[C@H]3OC4(CCCCC4)O[C@H]3[C@@H]1OC1(CCCCC1)O2`: 0%.
On to `CC[C@H]1O[C@@H]2[C@@H](CO[C@@]3(COS(N)(=O)=O)OC(C)(C)O[C@@H]23)O1`, for which the Block turned out to be 10% in the test with Mus musculus [5] and 90% in the test with Mus musculus [1].
In the test on Mus musculus [1], `CC[C@@]1(C)O[C@@H]2[C@@H](CO[C@@]3(COS(N)(=O)=O)OC(C)(C)O[C@@H]23)O1` had a Block of 90%.
With `CC1(C)O[C@H]2[C@@H]3OS(=O)(=O)O[C@@H]3CO[C@@]2(COS(=O)(=O)n2ccnc2)O1`, the Block stood at 100% in the test with Mus musculus [6] and 0% with Mus musculus [4].
Compound `CC1(C)O[C@H]2C=CCO[C@@]2(COS(N)(=O)=O)O1` came in with a Block in the test on Mus musculus [2] of 0%.
In the case of `Cc1ccc(S(=O)(=O)N=S2(=O)O[C@@H]3[C@@H](CO[C@@]4(COS(N)(=O)=O)OC(C)(C)O[C@@H]34)O2)cc1` (stereo partly specified), the Block in the test on Mus musculus [2] was determined as 80%.
In turn, `CC1(C)O[C@H]2[C@@H]3O[C@@H]3CO[C@@]2(COS(N)(=O)=O)O1` had a Block in the test on Mus musculus [1] of 30%.
As for `CCNS(=O)(=O)OC[C@@]12OC[C@H]3OC(C)(C)O[C@H]3[C@@H]1OC(C)(C)O2`, the figures for the Block in the test on Mus musculus [5] and with Mus musculus [1] were 0% and 90%, respectively.
As for `C[C@@H]1O[C@@H]2[C@@H](CO[C@@]3(COS(N)(=O)=O)OC(C)(C)O[C@@H]23)O1`, the Block with Mus musculus [4] is on record as 0%; in the test with Mus musculus [1], 100%.
Regarding `NS(=O)(=O)OC[C@@]12OC[C@H]3OS(=O)(=O)O[C@H]3[C@@H]1OC1(CCCCC1)O2`, the Block with Mus musculus [1] stood at 0%; with Mus musculus [2], 10%.
The corresponding values for `Cc1ccc(S(=O)(=O)/N=S2\O[C@@H]3[C@@H](CO[C@@]4(COS(N)(=O)=O)OC(C)(C)O[C@@H]34)O2)cc1` (stereo partly specified) are 0% and 75%.
`CO[C@@H]1[C@H](OC)CO[C@@]2(COS(N)(=O)=O)OC(C)(C)O[C@@H]12` registered a Block in the test with Mus musculus [1] of 0%.
With `CC1(C)O[C@H]2[C@@H]3O[C@H](C(C)(C)C)O[C@@H]3CO[C@@]2(COS(N)(=O)=O)O1`, the Block in the test with Mus musculus [1] was found to be 0%.
In the case of `CC1(C)O[C@@H]2[C@@H](CO[C@@]3(CNS(N)(=O)=O)OC(C)(C)O[C@@H]23)O1`, the Block with Mus musculus [1] stood at 0%.
Take `CCC1(CC)O[C@H]2[C@@H]3OS(=O)(=O)O[C@@H]3CO[C@@]2(COS(N)(=O)=O)O1`: the results for the Block in the test with Mus musculus [6] and in the test on Mus musculus [4] were 100% and 0%, respectively.
For the compound `CC1(C)O[C@H]2[C@H](Br)[C@@H](Br)CO[C@@]2(COS(N)(=O)=O)O1`, the Block amounted to 0% in the test with Mus musculus [4] and 100% in the test with Mus musculus [1]. This compound yielded a 50% effective dose (ED50) in the test with Mus musculus [3] of 21 mg/kg.
Consider `CC1(C)O[C@@H]2[C@@H](CO[C@@]3(COS(=O)(=O)NCc4ccccc4)OC(C)(C)O[C@@H]23)O1`, for which the Block with Mus musculus [1] is given as 0%.
`CC1(C)O[C@H]2[C@@H]3OCCO[C@@H]3CO[C@@]2(COS(N)(=O)=O)O1` had a Block in the test with Mus musculus [1] of 0%.
For `CB1O[C@@H]2[C@@H](CO[C@@]3(COS(N)(=O)=O)OC(C)(C)O[C@@H]23)O1`, the Block in the test with Mus musculus [1] was determined as 0%; in the test on Mus musculus [2], 50%.
`CC1(C)O[C@H]2[C@@H]3O[C@](C)(C(C)(C)C)O[C@@H]3CO[C@@]2(COS(N)(=O)=O)O1` registered a Block in the test with Mus musculus [1] of 0%.
For `CSC(=O)O[C@H]1CO[C@@]2(COS(N)(=O)=O)OC(C)(C)O[C@H]2[C@@H]1I`, the Block stood at 0% in the test with Mus musculus [4] and 90% in the test with Mus musculus [1]. Besides, it took a dose of 30 mg/kg to reach the 50% effect level with Mus musculus [3] (ED50).
For the compound `NS(=O)(=O)OC[C@]12CCC[C@H]1[C@@H]1C[C@@H]1CC2`, in the test with Mus musculus [1], the Block came to 0%.
On the same count and under the same terms, under `CC1(C)O[C@@H]2[C@@H](CO[C@@]3(CCCOS(N)(=O)=O)OC(C)(C)O[C@@H]23)O1` stands 0%.
Take `CC1(C)O[C@H]2[C@@H]3O[C@H](c4ccccc4)O[C@@H]3CO[C@@]2(COS(N)(=O)=O)O1`: the Block in the test with Mus musculus [5] amounted to 0%; with Mus musculus [1], 20%.
Compound `CCO[C@@H]1O[C@@H]2[C@@H](CO[C@@]3(COS(N)(=O)=O)OC(C)(C)O[C@@H]23)O1` yielded a Block with Mus musculus [1] of 0%.
For the compound `CC1(C)O[C@@H]2[C@@H](CO[C@@]3(CCOS(N)(=O)=O)OC(C)(C)O[C@@H]23)O1`, the Block with Mus musculus [1] is 0%.
As for `CC1(C)O[C@H]2[C@@H]3OB(c4ccccc4)O[C@@H]3CO[C@@]2(COS(N)(=O)=O)O1`, the Block in the test with Mus musculus [1] turned out to be 0%.
The compound `COc1ccc(NS(=O)(=O)OC[C@@]23OC[C@H]4OS(=O)(=O)O[C@H]4[C@@H]2OC(C)(C)O3)cc1` gave a Block in the test with Mus musculus [1] of 0%.
Consider `COC1(OC)O[C@@H]2[C@@H](CO[C@@]3(COS(N)(=O)=O)OC(C)(C)O[C@@H]23)O1`, for which the Block in the test with Mus musculus [1] worked out at 0%.
With `CC1(C)O[C@H]2[C@@H]3OS(=O)(=O)O[C@@H]3CO[C@@]2(COS(=O)(=O)N=[N+]=[N-])O1`, the figures for the Block in the test with Mus musculus [4] and with Mus musculus [5] were 0% and 100%, respectively.
Take `CCC(OS(N)(=O)=O)[C@@]12OC[C@H]3OC(C)(C)O[C@H]3[C@@H]1OC(C)(C)O2` (stereo partly specified): the Block with Mus musculus [1] is given as 0%.
In the case of `CC1(C)O[C@H]2[C@@H]3OC(=O)O[C@@H]3CO[C@@]2(COS(N)(=O)=O)O1`, the Block in the test with Mus musculus [1] was determined as 0%; in the test with Mus musculus [2] it was 70%.
